Experimental data published in ChEMBL document CHEMBL3596101, “The Mechanism of Ca(2+) Movement in the Involvement of Baicalein-Induced Cytotoxicity in ZR-75-1 Human Breast Cancer Cells” (J Nat Prod, 2015).
The source made the active and inactive calls. No cut-off for these calls is given here.

Key:
ZR-75-1 [1] = experiment: Induction of apoptosis in human ZR-75-1 cells assessed as early apoptotic cells at 20 uM after 24 hrs by annexin V-FITC/propidium iodide staining-based flow cytometric analysis (reference value: 6.84%); format: functional
How it was run: (§1)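 ZR-75-1 cells exposed to 20–40 μM compound for 24 h, with 5 μM BAPTA-AM or NAC added first where indicated. Cells stained with Alexa Fluor 488 annexin V/PI for 15 min, at least 20000 cells analysed by flow cytometry (488 nm excitation, 530/575 nm filters). Early = annexin V+/PI−, late = annexin V+/PI+. Three independent biological replicates.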

ZR-75-1 [2] = experiment: Increase in intracellular Ca2+ level in human ZR-75-1 cells at 40 uM treated for 60 secs post PLC inhibitor U73122 addition by fura-2-AM dye-based spectrofluorophotometric analysis in presence of Ca2+ free medium; format: functional, cell-based
How it was run: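 Performed in Ca2+-free medium with fura-2-loaded ZR-75-1 cells. Response expressed relative to 40 μM compound alone (100%). Three experiments.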

ZR-75-1 [3] = experiment: Increase in intracellular Ca2+ level in human ZR-75-1 cells at 40 uM by fura-2-AM dye-based spectrofluorophotometric analysis in presence of Ca2+ containing medium with Ca2+ chelator BAPTA-AM; format: functional, cell-based
How it was run: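 Fura-2-loaded ZR-75-1 cells treated with 5 μM BAPTA-AM, then 40 μM compound in Ca2+-containing medium (2 mM CaCl2, pH 7.4). Ratio fluorescence 340/380 nm excitation, 510 nm emission, 25 °C cuvette.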

ZR-75-1 [4] = experiment: Cytotoxicity against human ZR-75-1 cells assessed as decrease in cell viability after 24 hrs by WST-1 assay; format: functional, cell-based
How it was run: (§2)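 WST-1 assay on ZR-75-1 cells seeded at 10000 cells/well, exposed to 0–50 μM compound for 24 h. Where used, 5 μM BAPTA-AM was given for 1 h beforehand, then cells were washed with Ca2+-containing medium. WST-1 incubation 30 min, A450 read. Viability expressed as % of compound-free control. Six wells per treatment, three separate experiments.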

ZR-75-1 [5] = experiment: Cytotoxicity against human ZR-75-1 cells assessed as induction cell death at 20 to 50 uM after 24 hrs by WST-1 assay in presence of Ca2+ containing medium with Ca2+ chelator BAPTA-AM; format: functional, cell-based; how it was run: as §2
ZR-75-1 [6] = experiment: Induction of apoptosis in human ZR-75-1 cells at 20 to 40 uM after 24 hrs by annexin V-FITC/propidium iodide staining-based flow cytometric analysis in presence of Ca2+ chelator BAPTA-AM; format: functional, cell-based; how it was run: as §1
ZR-75-1 [7] = experiment: Induction of reactive oxygen species production in human ZR-75-1 cells at 20 uM after 24 hrs by DCFH-DA probe-based flow cytometric analysis (reference value: 3.623%); format: functional
How it was run: (§3)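 ZR-75-1 cells treated with 20–40 μM compound for 24 h, with 5 μM BAPTA-AM added first where indicated. Cells suspended at 1 × 10^6/mL, loaded with 10 μM DCFH-DA for 30 min at 37 °C. DCF read by flow cytometry (488 nm excitation, 530/30 nm filter, 10000 cells). % H2O2-positive (M1) after subtracting the baseline without probe. Three experiments.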

ZR-75-1 [8] = experiment: Induction of reactive oxygen species production in human ZR-75-1 cells at 30 uM after 24 hrs by DCFH-DA probe-based flow cytometric analysis (reference value: 3.623%); format: functional; how it was run: as §3
ZR-75-1 [9] = experiment: Induction of reactive oxygen species production in human ZR-75-1 cells at 40 uM after 24 hrs by DCFH-DA probe-based flow cytometric analysis (reference value: 3.623%); format: functional; how it was run: as §3
ZR-75-1 [10] = experiment: Induction of reactive oxygen species production in human ZR-75-1 cells at 20 to 40 uM after 24 hrs by DCFH-DA probe-based flow cytometric analysis in presence of Ca2+ containing medium with Ca2+ chelator BAPTA-AM; format: functional, cell-based; how it was run: as §3
ZR-75-1 [11] = experiment: Induction of cell death in human ZR-75-1 cells at 20 to 50 uM after 24 hrs by WST-1 assay in presence of antioxidant N-Acetylcysteine; format: functional, cell-based
How it was run: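 WST-1 viability assay in ZR-75-1 cells: 5 μM NAC added, then 20–50 μM compound in NAC-containing medium for 24 h. A450 read after 30 min WST-1 incubation and expressed as % of control. Mean ± SEM of three experiments.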

ZR-75-1 [12] = experiment: Induction of apoptosis in human ZR-75-1 cells at 20 to 40 uM preincubated for 24 hrs followed by antioxidant N-Acetylcysteine addition by annexin V-FITC/propidium iodide staining-based flow cytometric analysis; format: functional, cell-based; how it was run: as §1
ZR-75-1 [13] = experiment: Induction of apoptosis in human ZR-75-1 cells at 20 to 50 uM preincubated for 24 hrs followed by antioxidant N-Acetylcysteine and Ca2+ chelator BAPTA-AM addition by annexin V-FITC/propidium iodide staining-based flow cytometric analysis; format: functional, cell-based
ZR-75-1 [14] = experiment: Induction of apoptosis in human ZR-75-1 cells assessed as increase in cleaved caspase-9 level at 20 to 40 uM after 24 hrs by Western immunoblot analysis; format: functional, cell-based
How it was run: (§4)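 Confluent ZR-75-1 cells (3 × 10^6/dish) treated with 20, 30 or 40 μM compound for 24 h. Where used, 5 μM BAPTA-AM or 5 μM NAC was added before the compound. About 50 μg lysate protein run on 10% SDS-PAGE, transferred to PVDF, probed for cleaved caspase-9/-3 and β-actin, chemiluminescence. Densitometry normalized to β-actin. Three experiments.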

ZR-75-1 [15] = experiment: Induction of apoptosis in human ZR-75-1 cells assessed as increase in cleaved caspase-3 level at 20 to 40 uM after 24 hrs by Western immunoblot analysis; format: functional, cell-based; how it was run: as §4
ZR-75-1 [16] = experiment: Induction of apoptosis in human ZR-75-1 cells assessed as activation of caspase-9 at 20 to 40 uM preincubated for 24 hrs followed by Ca2+ chelator BAPTA-AM addition by Western immunoblot analysis; format: functional, cell-based; how it was run: as §4
ZR-75-1 [17] = experiment: Induction of apoptosis in human ZR-75-1 cells assessed as activation of caspase-3 at 20 to 40 uM preincubated for 24 hrs followed by Ca2+ chelator BAPTA-AM addition by Western immunoblot analysis; format: functional, cell-based; how it was run: as §4
ZR-75-1 [18] = experiment: Induction of apoptosis in human ZR-75-1 cells assessed as activation of caspase-9 at 20 to 40 uM preincubated for 24 hrs followed by antioxidant N-Acetylcysteine addition by Western immunoblot analysis; format: functional, cell-based; how it was run: as §4
ZR-75-1 [19] = experiment: Induction of apoptosis in human ZR-75-1 cells assessed as activation of caspase-3 at 20 to 40 uM preincubated for 24 hrs followed by antioxidant N-Acetylcysteine addition by Western immunoblot analysis; format: functional, cell-based; how it was run: as §4
ZR-75-1 [20] = experiment: Induction of reactive oxygen species production in human ZR-75-1 cells after 24 hrs by DCFH-DA probe-based flow cytometric analysis; format: functional, cell-based; how it was run: as §3
ZR-75-1 [21] = experiment: Increase in intracellular Ca2+ level in human ZR-75-1 cells at 50 uM treated for 25 secs by fura-2-AM dye-based spectrofluorophotometric analysis in presence of Ca2+ containing medium (reference value: 50 +/- 3 nM); format: functional; conditions: in the assay text read “40 uM treated” for “50 uM treated”
How it was run: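 Fura-2-loaded ZR-75-1 cells (0.5 million per 1 mL, stirred, 25 °C) in Ca2+-containing or Ca2+-free medium. Compound added at 25 s. 340/380 nm excitation, 510 nm emission at 1 s intervals, calibrated to nM. Concentration-response from baseline-subtracted area under curve (25–250 s) as % of 50 μM response in Ca2+ medium. EC50 from Hill fit. Three experiments.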

O=c1cc(-c2ccccc2)oc2cc(O)c(O)c(O)c12 [BAICALEIN]
Activity (ZR-75-1 [1]): 22.71%
Activity (ZR-75-1 [2]): inactive
Activity (ZR-75-1 [3]): inactive
Activity (ZR-75-1 [4]): Dose-dependent effect
Activity (ZR-75-1 [5]): inactive
Activity (ZR-75-1 [6]): inactive
Activity (ZR-75-1 [7]): 22.707%
Activity (ZR-75-1 [8]): 32.663%
Activity (ZR-75-1 [9]): 43.227%
Activity (ZR-75-1 [10]): inactive
Activity (ZR-75-1 [11]): inactive
Activity (ZR-75-1 [12]): inactive
Activity (ZR-75-1 [13]): inactive
Activity (ZR-75-1 [14]): Active
Activity (ZR-75-1 [15]): Active
Activity (ZR-75-1 [16]): inactive
Activity (ZR-75-1 [17]): inactive
Activity (ZR-75-1 [18]): inactive
Activity (ZR-75-1 [19]): inactive
Activity (ZR-75-1 [20]): Dose-dependent effect
Activity (ZR-75-1 [21]): 220 nM
